Source: PMC3483416 (Archives of biochemistry and biophysics, 2012)
Read-outs that look alike come from different tables or passages of the source.

How the values were obtained:
[1] = Steady-state intrinsic tryptophan fluorescence of BclXL; format: physicochemical; conditions: 5μM BclXL, excitation 290nm, 25 °C
In short: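 Tryptophan emission of 5 μM full-length human BclXL (N-His, E. coli-expressed) alone in 50 mM acetate pH 4, phosphate pH 6, Tris pH 8 or CAPS pH 10. 25 °C, 10-mm cuvette; excitation 290 nm; emission scanned 300–500 nm; 2.5-nm bandwidths. Spectra corrected against buffer reference. At least three repeats.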

[2] = Analytical light scattering; format: physicochemical; conditions: for Mw (weighted-average molar mass): Superdex 200, 10°C; for P (population of species): integration of elution peak
In short: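 Full-length His-tagged human BclXL, 50 μM starting concentration, run on Superdex 200 SEC at 1 ml/min and 10 °C in 50 mM buffer (pH 4–10) with 100 mM NaCl, 1 mM EDTA and 5 mM β-mercaptoethanol. Inline triple-angle SLS, 90° DLS and refractive-index concentration detection. Mw, Mn and Rg from Zimm treatment; Rh from autocorrelation fit. Errors one SD, ≥3 independent runs.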

[3] = Acrylamide quenching of BclXL intrinsic fluorescence; format: physicochemical; conditions: 5μM BclXL, excess acrylamide, 25 °C
In short: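 Intrinsic fluorescence quenching: 5 μM His-tagged full-length human BclXL with excess acrylamide in 50 mM acetate (pH 4), phosphate (pH 6), Tris (pH 8) or CAPS (pH 10). 25 °C, 10-mm cuvette; excitation 290 nm; emission 300–500 nm; 2.5-nm bandwidths. […] Q = (Φo−Φ)/Φo × 100% from integrated spectral areas. At least three repeats.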

[4] = format: physicochemical; conditions: 50μM BclXL, 1°C/min
Near-UV CD of BclXL = format: physicochemical; conditions: 30μM BclXL, 25°C
In short: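 Near-UV spectra recorded on 30 μM His-tagged full-length human BclXL in 50 mM acetate pH 4, phosphate pH 6, Tris pH 8 or CAPS pH 10. 25 °C; 10-mm quartz cuvette; 260–340 nm; 2-nm slit; 10 nm/min. Spectra normalized against buffer references. At least three repeats.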

Far-UV CD of BclXL = format: physicochemical; conditions: 5μM BclXL, 25°C
In short: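 Far-UV spectra of 5 μM full-length human BclXL in 50 mM acetate (pH 4), phosphate (pH 6), Tris (pH 8) or CAPS (pH 10). 25 °C; 2-mm quartz cuvette; 190–250 nm; 2-nm slit; 10 nm/min scan. Buffer reference spectra subtracted. At least three repeats.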

[5] = ANS fluorescence in the presence of BclXL; format: binding; conditions: for ANS fluorescence enhancement: 5μM BclXL, excess ANS, excitation 375nm, 25 °C
In short: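 Full-length human BclXL (residues 1–233, N-His, E. coli-expressed, Ni-NTA purified) at 5 μM with excess ANS in 50 mM acetate pH 4, phosphate pH 6, Tris pH 8 or CAPS pH 10. 25 °C; excitation 375 nm; emission 400–600 nm; 2.5-nm bandwidths. ANS-alone background subtracted. Enhancement = (Φ−Φo)/Φo × 100%, where Φ is the integrated spectral area. At least three repeats.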

[6] = Dimer, pH 6, ± SD, n at least 3
[7] = Dimer, pH 8, ± SD, n at least 3
[8] = Dimer, pH 10, ± SD, n at least 3
[9] = Megamer, pH 4, ± SD, n at least 3
[10] = Monomer, pH 6, ± SD, n at least 3
[11] = Monomer, pH 8, ± SD, n at least 3
[12] = Multimer, pH 6, ± SD, n at least 3
[13] = Multimer, pH 8, ± SD, n at least 3
[14] = Multimer, pH 10, ± SD, n at least 3
[15] = Polymer, pH 6, ± SD, n at least 3
[16] = Polymer, pH 8, ± SD, n at least 3
[17] = Polymer, pH 10, ± SD, n at least 3

ANS emission maximum upon binding to BclXL ([5]; blue-shifted from 515nm in water): around 475 nm
Substance: full-length BclXL: Full-length human BclXL (residues 1-233), N-terminal His-tag, expressed in Escherichia coli
intrinsic fluorescence vs pH ([1]; pH 4, 6, 8, 10): drops as the pH changes from 4 to 6, it undergoes substantial enhancement at pH 8 only to drop again at pH 10
tryptophan emission maximum ([1]; pH-independent): around 338 nm
Mw (weighted-average molar mass) ([2]; Dimer, pH 6, phosphate, 50μM loaded, ± SD, n at least 3): 61 ± 3 kD
P (population of species) ([2]; Dimer, pH 6): 11%
Mn (number-average molar mass) [2, 6]: 59 ± 2 kD
Mw/Mn [2, 6]: 1.02 ± 0.01
Rh (weighted-average hydrodynamic radius) [2, 6]: 49 ± 4 Å
Mw (weighted-average molar mass) ([2]; Dimer, pH 8, Tris, 50μM loaded, ± SD, n at least 3): 62 ± 4 kD
P (population of species) ([2]; Dimer, pH 8): 5%
Mn (number-average molar mass) [2, 7]: 61 ± 2 kD
Mw/Mn [2, 7]: 1.01 ± 0.01
Rh (weighted-average hydrodynamic radius) [2, 7]: 48 ± 2 Å
Mw (weighted-average molar mass) ([2]; Dimer, pH 10, CAPS, 50μM loaded, ± SD, n at least 3): 61 ± 3 kD
P (population of species) ([2]; Dimer, pH 10): 5%
Mn (number-average molar mass) [2, 8]: 60 ± 3 kD
Mw/Mn [2, 8]: 1.02 ± 0.01
Rh (weighted-average hydrodynamic radius) [2, 8]: 49 ± 3 Å
Mw (weighted-average molar mass) ([2]; Megamer, pH 4, acetate, 50μM loaded, ± SD, n at least 3): 33805 ± 2821 kD
Mn (number-average molar mass) ([2]; Megamer, pH 4, 50μM loaded, 10°C, ± SD, n at least 3): 33085 ± 2623 kD
P (population of species) ([2]; Megamer, pH 4): 100%
Mw/Mn [2, 9]: 1.02 ± 0.01
Rg (weighted-average radius of gyration) [2, 9]: 783 ± 86 Å
Rg/Rh [2, 9]: 2.40 ± 0.16
Rh (weighted-average hydrodynamic radius) [2, 9]: 324 ± 23 Å
Mw (weighted-average molar mass) ([2]; Monomer, pH 6, phosphate, 50μM loaded, ± SD, n at least 3): 32 ± 2 kD
P (population of species) ([2]; Monomer, pH 6): 31%
Mn (number-average molar mass) [2, 10]: 31 ± 2 kD
Mw/Mn [2, 10]: 1.01 ± 0.01
Rh (weighted-average hydrodynamic radius) [2, 10]: 26 ± 1 Å
Mw (weighted-average molar mass) ([2]; Monomer, pH 8, Tris, 50μM loaded, ± SD, n at least 3): 31 ± 1 kD
P (population of species) ([2]; Monomer, pH 8): 7%
Mn (number-average molar mass) [2, 11]: 30 ± 2 kD
Mw/Mn [2, 11]: 1.00 ± 0.00
Rh (weighted-average hydrodynamic radius) [2, 11]: 34 ± 2 Å
Mw (weighted-average molar mass) ([2]; Monomer, pH 10, CAPS, 50μM loaded, ± SD, n at least 3): 31 ± 2 kD
P (population of species) ([2]; Monomer, pH 10): 9%
Mw (weighted-average molar mass) ([2]; Multimer, pH 6, phosphate, 50μM loaded, ± SD, n at least 3): 595 ± 45 kD
P (population of species) ([2]; Multimer, pH 6): 37%
Mn (number-average molar mass) [2, 12]: 577 ± 39 kD
Mw/Mn [2, 12]: 1.03 ± 0.02
Rg (weighted-average radius of gyration) [2, 12]: 141 ± 5 Å
Rg/Rh [2, 12]: 1.47 ± 0.02
Rh (weighted-average hydrodynamic radius) [2, 12]: 95 ± 3 Å
Mw (weighted-average molar mass) ([2]; Multimer, pH 8, Tris, 50μM loaded, ± SD, n at least 3): 364 ± 32 kD
P (population of species) ([2]; Multimer, pH 8): 51%
Mn (number-average molar mass) [2, 13]: 325 ± 33 kD
Mw/Mn [2, 13]: 1.11 ± 0.01
Rg (weighted-average radius of gyration) [2, 13]: 98 ± 4 Å
Rg/Rh [2, 13]: 1.08 ± 0.02
Rh (weighted-average hydrodynamic radius) [2, 13]: 90 ± 2 Å
Mw (weighted-average molar mass) ([2]; Multimer, pH 10, CAPS, 50μM loaded, ± SD, n at least 3): 461 ± 21 kD
P (population of species) ([2]; Multimer, pH 10): 50%
Mn (number-average molar mass) [2, 14]: 448 ± 23 kD
Mw/Mn [2, 14]: 1.03 ± 0.01
Rg (weighted-average radius of gyration) [2, 14]: 131 ± 5 Å
Rg/Rh [2, 14]: 1.21 ± 0.01
Rh (weighted-average hydrodynamic radius) [2, 14]: 108 ± 4 Å
Mw (weighted-average molar mass) ([2]; Polymer, pH 6, phosphate, 50μM loaded, ± SD, n at least 3): 3521 ± 292 kD
P (population of species) ([2]; Polymer, pH 6): 21%
Mn (number-average molar mass) [2, 15]: 3101 ± 201 kD
Mw/Mn [2, 15]: 1.13 ± 0.03
Rg (weighted-average radius of gyration) [2, 15]: 230 ± 12 Å
Rg/Rh [2, 15]: 1.22 ± 0.02
Rh (weighted-average hydrodynamic radius) [2, 15]: 187 ± 9 Å
Mw (weighted-average molar mass) ([2]; Polymer, pH 8, Tris, 50μM loaded, ± SD, n at least 3): 3729 ± 246 kD
P (population of species) ([2]; Polymer, pH 8): 37%
Mn (number-average molar mass) [2, 16]: 3226 ± 236 kD
Mw/Mn [2, 16]: 1.15 ± 0.02
Rg (weighted-average radius of gyration) [2, 16]: 218 ± 12 Å
Rg/Rh [2, 16]: 1.15 ± 0.03
Rh (weighted-average hydrodynamic radius) [2, 16]: 188 ± 11 Å
Mw (weighted-average molar mass) ([2]; Polymer, pH 10, CAPS, 50μM loaded, ± SD, n at least 3): 3189 ± 229 kD
P (population of species) ([2]; Polymer, pH 10): 36%
Mn (number-average molar mass) [2, 17]: 3018 ± 212 kD
Mw/Mn [2, 17]: 1.06 ± 0.02
Rg (weighted-average radius of gyration) [2, 17]: 232 ± 13 Å
Rg/Rh [2, 17]: 1.14 ± 0.02
Rh (weighted-average hydrodynamic radius) [2, 17]: 202 ± 7 Å
mass of megamer ([2]; acidic conditions (pH 4)): ~ 34,000 kD
monomeric units in megadalton oligomer ([2]; acidic conditions (pH 4)): more than 1000 monomeric units
Mw/Mn ([2]; megadalton oligomer, pH 4, text): < 1.05
Mw/Mn ([2]; monomeric and dimeric forms): < 1.05
Rg/Rh ([2]; multimer and polymer): > 1.05
mass of monomer ([2]; pH 6 and higher): ~ 31 kD
fluorescence quenching by acrylamide vs pH [3]: optimal quenching occurs at pH 6
melting temperature (no melting transition up to) ([4]; pH 4, 50mM buffer, 3atm): > 120 °C
melting temperature (Tm), first transition ([4]; pH 6, attributed to dissociation of dimer into monomers): around 55 °C
melting temperature (Tm), second transition ([4]; pH 6, attributed to unfolding of monomers): ~70 °C
melting temperature (Tm), first transition ([4]; pH 10, dissociation of dimer into monomers): around 60 °C
melting temperature (Tm), second transition ([4]; pH 10, unfolding of monomers): ~90 °C
near-UV CD signal (Near-UV CD of BclXL; acidic pH (pH 4)): substantially attenuated
near-UV CD signal (Near-UV CD of BclXL; alkaline conditions (pH 8 and 10)): also attenuated
near-UV CD signal (Near-UV CD of BclXL; pH 6): strong near-UV CD signal
intensity of far-UV spectrum (Far-UV CD of BclXL; pH 4-10): steadily increases with increasing pH
far-UV CD band, first (Far-UV CD of BclXL; all pH conditions): around 208 nm
far-UV CD band, second (Far-UV CD of BclXL; all pH conditions): ~222 nm
ANS fluorescence enhancement ([5]; pH 4): ~15 fold
ANS fluorescence enhancement ([5]; pH 6): 2 fold
ANS fluorescence enhancement ([5]; pH 8): about 5 fold
ANS fluorescence enhancement ([5]; pH 10): about 5 fold
